Measured values gathered from unrelated publications.
Target: Serine/threonine-protein kinase ULK2 (ULK2, Homo sapiens, UniProt Q8IYT8)
Residues used in one study (Q8IYT8 1-1036): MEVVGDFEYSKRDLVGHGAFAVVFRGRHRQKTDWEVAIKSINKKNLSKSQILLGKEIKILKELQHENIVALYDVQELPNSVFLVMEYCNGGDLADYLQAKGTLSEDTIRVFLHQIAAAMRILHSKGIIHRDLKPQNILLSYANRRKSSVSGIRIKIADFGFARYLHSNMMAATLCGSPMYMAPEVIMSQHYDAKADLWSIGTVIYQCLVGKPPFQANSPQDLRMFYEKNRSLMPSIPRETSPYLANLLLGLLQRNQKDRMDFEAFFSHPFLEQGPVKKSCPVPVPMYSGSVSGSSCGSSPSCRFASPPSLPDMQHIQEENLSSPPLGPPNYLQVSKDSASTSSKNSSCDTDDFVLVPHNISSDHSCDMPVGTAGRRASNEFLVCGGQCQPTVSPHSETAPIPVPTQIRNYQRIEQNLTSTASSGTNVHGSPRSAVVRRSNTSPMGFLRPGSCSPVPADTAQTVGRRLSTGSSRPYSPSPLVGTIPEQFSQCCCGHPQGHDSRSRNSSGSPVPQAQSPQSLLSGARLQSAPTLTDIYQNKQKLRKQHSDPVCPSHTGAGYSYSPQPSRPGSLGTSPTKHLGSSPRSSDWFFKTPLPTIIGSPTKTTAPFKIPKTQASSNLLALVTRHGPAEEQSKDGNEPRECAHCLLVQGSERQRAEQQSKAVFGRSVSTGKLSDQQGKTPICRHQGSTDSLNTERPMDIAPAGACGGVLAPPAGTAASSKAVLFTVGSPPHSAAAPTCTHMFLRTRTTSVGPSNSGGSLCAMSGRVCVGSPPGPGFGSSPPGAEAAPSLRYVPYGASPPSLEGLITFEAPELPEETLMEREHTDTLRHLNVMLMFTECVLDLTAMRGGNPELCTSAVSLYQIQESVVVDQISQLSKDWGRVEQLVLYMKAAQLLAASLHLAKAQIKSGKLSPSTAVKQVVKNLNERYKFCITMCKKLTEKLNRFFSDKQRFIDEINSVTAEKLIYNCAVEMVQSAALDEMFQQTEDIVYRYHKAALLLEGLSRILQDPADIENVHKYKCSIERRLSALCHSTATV

| SMILES | assay | conditions | measurement | value |
| --- | --- | --- | --- | --- |
| Nc1ncc(-c2nc(N3CCOCC3)nc(N3CCOCC3)n2)c(C(F)F)n1 | binding, competition with immobilised ligand | 10 µM | remaining binding | 72% |
| Cn1cncc1[C@](O)(COc1ccc(C#N)cc1-c1ccc(OC(F)(F)F)cc1)c1ccc(C#N)cc1 | cell-free assay, competition with immobilised ligand | 1 µM | remaining binding | 100% |
| CC(C)(C)c1cc(C=C(C#N)C#N)cc(Br)c1O | enzyme activity, inhibitor | 0.5 µM | remaining activity | 103% |
| Cc1nn(C)cc1-c1nc2c(N3CCN(Cc4ccc(Cl)cc4)CC3)c(Cl)cnc2[nH]1 | binding, competition with immobilised ligand | 1 µM | remaining binding | 100% |
| O=c1[nH]c2ccccc2n1C1CCN(Cc2ccc(-c3[nH]c4cc5ncnc5cc4nc3-c3ccccc3)cc2)CC1 | cell-free assay | 0.5 µM | remaining signal | 106% |
| C#Cc1n[nH]c2c(-c3cn([C@@H](C)c4ccccc4)c(=O)[nH]c3=O)cc(F)cc12 | enzyme activity, inhibitor | 0.1 µM | inhibition | -3.5% |
| COc1cc(Nc2ncc(F)c(Nc3ccc4c(n3)NC(=O)C(C)(C)O4)n2)cc(OC)c1OC | binding | 10 µM | inhibition | 100% |
| C#Cc1n[nH]c2c(-c3cn(C(C)c4ccccn4)c(=O)[nH]c3=O)cc(F)cc12 (stereo not drawn) | enzyme activity, inhibitor | 1 µM | inhibition | 8.6% |
| COc1ncccc1-c1cnn2ccc(N3CCN(C(=O)OC(C)C)CC3)nc12 | binding, competition with immobilised ligand | 1 µM | remaining binding | 70% |
